Laboratory results from ChEMBL document CHEMBL1123589, “Phenylpiperazine-based radiopharmaceuticals for brain imaging. 3. Synthesis and evaluation of radioiodinated 1-alkyl-4-phenylpiperazines” (J Med Chem, 1987).
“And” between values parts separate entries of the source, which are not always exact repeats. Equal entries are not always repeated.

Key:
Settings in all cases: in vivo
Canis familiaris [1] = experiment: The biodistribution of the [131I]-labeled compound in dog (mass= 5.7 kg), 2 hr after intravenous injection was evaluated in brain (ID.kg/g); format: ADME, organism-based, Canis lupus familiaris
Procedure, shortened: (§1)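 One female dog (5.7 kg) premedicated im with acepromazine maleate, then anesthetized iv with sodium nembutal/saline (1:1). Given 1.0 mCi iv of ¹³¹I-labeled agent. Killed 2 h post-dose with iv nembutal. Tissues excised, weighed and counted; blood, fat and muscle masses estimated as 7.5%, 27.5% and 40% of body weight. Expressed as % ID/organ and % ID·kg/g.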

Canis familiaris [2] = experiment: The biodistribution of the [131I]-labeled compound in dog (mass= 5.7 kg), 2 hr after intravenous injection was evaluated in cerebellum (ID.kg/g); format: ADME, organism-based, Canis lupus familiaris; procedure, shortened: as §1
Canis familiaris [3] = experiment: The biodistribution of the [131I]-labeled compound in dog (mass= 5.7 kg), 2 hr after intravenous injection was evaluated in cortex; format: ADME, organism-based, Canis lupus familiaris; procedure, shortened: as §1
Canis familiaris [4] = experiment: The biodistribution of the [131I]-labeled compound in dog (mass= 5.7 kg), 2 hr after intravenous injection was evaluated in cortex (ID.kg/g); format: ADME, organism-based, Canis lupus familiaris; procedure, shortened: as §1
Canis familiaris [5] = experiment: The biodistribution of the [131I]-labeled compound in dog (mass= 5.7 kg), 2 hr after intravenous injection was evaluated in fat (ID.kg/g); format: ADME, organism-based, Canis lupus familiaris, Adipose tissue; procedure, shortened: as §1
Rattus norvegicus [6] = experiment: The biodistribution of the [125I]-labeled compound in rats after intravenous injection was evaluated in adrenal at 1.00 hrs; value ranges from 0.80-1.14 (ID.kg/g); format: ADME, organism-based
Procedure, shortened: (§2)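 Male Sprague-Dawley rats (250–300 g) under ether anesthesia were given an iv injection of no-carrier-added 125I-labelled agent (10–15 μCi in 0.1 mL saline). The agent was iodinated with chloramine-T in acetate buffer and purified by C-18 HPLC. Groups of N = 3 were killed at 0.25, 1 and 4 h. Blood and tissues were weighed and γ-counted. Values are % ID·kg/g, mean (range).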

Rattus norvegicus [7] = experiment: The biodistribution of the [125I]-labeled compound in rats after intravenous injection was evaluated in adrenal at 4.00 hrs; value ranges from 0.81-1.19 (ID.kg/g); format: ADME, organism-based; procedure, shortened: as §2
Rattus norvegicus [8] = experiment: The biodistribution of the [125I]-labeled compound in rats after intravenous injection was evaluated in blood at 0.25 hrs (ID.kg/g); format: ADME, organism-based; procedure, shortened: as §2
Rattus norvegicus [9] = experiment: The biodistribution of the [125I]-labeled compound in rats after intravenous injection was evaluated in blood at 4.00 hrs (ID.kg/g); format: ADME, organism-based; procedure, shortened: as §2
Rattus norvegicus [10] = experiment: The biodistribution of the [125I]-labeled compound in rats after intravenous injection was evaluated in muscle at 0.25 hrs (ID.kg/g); format: ADME, organism-based, Muscle tissue
Procedure, shortened: (§3)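 Male Sprague-Dawley rats (250–300 g) under ether anesthesia given iv 0.1 mL saline containing 10–15 μCi of NCA ¹²⁵I-labeled agent (chloramine-T iodination, HPLC-purified). Groups of 3 killed at 0.25, 1 and 4 h. Blood and tissues excised, weighed and γ-counted. Values are mean (range) of % injected dose × body mass (kg) per gram of tissue.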

Canis familiaris [11] = experiment: The biodistribution of the [131I]-labeled compound in dog (mass= 5.7 kg), 2 hr after intravenous injection was evaluated in heart (ID.kg/g); format: ADME, organism-based, Canis lupus familiaris; procedure, shortened: as §1
Canis familiaris [12] = experiment: The biodistribution of the [131I]-labeled compound in dog (mass= 5.7 kg), 2 hr after intravenous injection was evaluated in kidney; format: ADME, organism-based, Canis lupus familiaris; procedure, shortened: as §1
Canis familiaris [13] = experiment: The biodistribution of the [131I]-labeled compound in dog (mass= 5.7 kg), 2 hr after intravenous injection was evaluated in lung (ID.kg/g); format: ADME, organism-based, Canis lupus familiaris; procedure, shortened: as §1
Canis familiaris [14] = experiment: The biodistribution of the [131I]-labeled compound in dog (mass= 5.7 kg), 2 hr after intravenous injection was evaluated in thyroid (ID.kg/g); format: ADME, organism-based, Canis lupus familiaris, Thyroid gland; procedure, shortened: as §1
Rattus norvegicus [15] = experiment: The biodistribution of the [125I]-labeled compound in rats after intravenous injection was evaluated in thyroid at 4.00 hrs; value ranges from 4.85-5.46 (ID.kg/g); format: ADME, organism-based, Thyroid gland; procedure, shortened: as §3
Canis familiaris [16] = experiment: The biodistribution of the [131I]-labeled compound in dog (mass= 5.7 kg), 2 hr after intravenous injection was evaluated in blood (ID.kg/g); format: ADME, organism-based, Canis lupus familiaris; procedure, shortened: as §1
Rattus norvegicus [17] = experiment: The biodistribution of the [125I]-labeled compound in rats after intravenous injection was evaluated in thyroid at 0.25 hrs; value ranges from 3.39-4.05 (ID.kg/g); format: ADME, organism-based, Thyroid gland; procedure, shortened: as §3
Rattus norvegicus [18] = experiment: The biodistribution of the [125I]-labeled compound in rats after intravenous injection was evaluated in brain at 4.00 hrs; value ranges from 0.25-0.41 (ID.kg/g); format: ADME, organism-based; procedure, shortened: as §2
Rattus norvegicus [19] = experiment: The biodistribution of the [125I]-labeled compound in rats after intravenous injection was evaluated in fat at 0.25 hr; value ranges from 0.03-0.05 (ID.kg/g); format: ADME, organism-based, Adipose tissue; procedure, shortened: as §2
Rattus norvegicus [20] = experiment: The biodistribution of the [125I]-labeled compound in rats after intravenous injection was evaluated in brain at 1.00 hrs (ID.kg/g); format: ADME, organism-based; procedure, shortened: as §2
Rattus norvegicus [21] = experiment: The biodistribution of the [125I]-labeled compound in rats after intravenous injection was evaluated in fat at 4.00 hrs (ID.kg/g); format: ADME, organism-based, Adipose tissue; procedure, shortened: as §2
Rattus norvegicus [22] = experiment: The biodistribution of the [125I]-labeled compound in rats after intravenous injection was evaluated in kidney at 1.00 hrs; value ranges from 0.52-0.61 (ID.kg/g); format: ADME, organism-based
Procedure, shortened: (§4)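 Male Sprague-Dawley rats (250–300 g), under ether anesthesia, given 10–15 μCi of the NCA ¹²⁵I-labeled agent iv in 0.1 mL saline. Groups of N = 3 were killed at 0.25, 1 or 4 h. Blood and tissues were removed, weighed and counted in a γ-well scintillation counter. Values are mean % ID·kg/g (range).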

Rattus norvegicus [23] = experiment: The biodistribution of the [125I]-labeled compound in rats after intravenous injection was evaluated in kidney at 4.00 hrs; value ranges from 0.32-0.42 (ID.kg/g); format: ADME, organism-based; procedure, shortened: as §4
Rattus norvegicus [24] = experiment: The biodistribution of the [125I]-labeled compound in rats after intravenous injection was evaluated in liver at 0.25 hr; value ranges from 0.27-0.39 (ID.kg/g); format: ADME, organism-based; procedure, shortened: as §4
Rattus norvegicus [25] = experiment: The biodistribution of the [125I]-labeled compound in rats after intravenous injection was evaluated in lung at 1.00 hrs; value ranges from 1.20-1.42( ID.kg/g); format: ADME, organism-based; procedure, shortened: as §4
Rattus norvegicus [26] = experiment: The biodistribution of the [125I]-labeled compound in rats after intravenous injection was evaluated in heart at 4.00 hrs; value ranges from 0.11-0.15 (ID.kg/g); format: ADME, organism-based; procedure, shortened: as §4
Rattus norvegicus [27] = experiment: The biodistribution of the [125I]-labeled compound in rats after intravenous injection was evaluated in kidney at 0.25 hr; value ranges from 0.48-0.58 (ID.kg/g); format: ADME, organism-based; procedure, shortened: as §4
Canis familiaris [28] = experiment: The biodistribution of the [131I]-labeled compound in dog (mass= 5.7 kg), 2 hr after intravenous injection was evaluated in cerebellum; format: ADME, organism-based, Canis lupus familiaris; procedure, shortened: as §1
Rattus norvegicus [29] = experiment: The biodistribution of the [125I]-labeled compound in rats after intravenous injection was evaluated in adrenal at 0.25 hrs; value ranges from 1.43-1.71 (ID.kg/g); format: ADME, organism-based; procedure, shortened: as §2
Rattus norvegicus [30] = experiment: The biodistribution of the [125I]-labeled compound in rats after intravenous injection was evaluated in muscle at 1.00 hrs (ID.kg/g); format: ADME, organism-based, Muscle tissue; procedure, shortened: as §3
Rattus norvegicus [31] = experiment: The biodistribution of the [125I]-labeled compound in rats after intravenous injection was evaluated in liver at 1.00 hrs; value ranges from 0.19-0.24 (ID.kg/g); format: ADME, organism-based; procedure, shortened: as §4

Q: With `CCCCN1CCN(c2ccc(I)cc2)CC1` as the compound, how does the Biodistribution (Canis familiaris [1]) read?
A: 1.824% and 0.165%

Q: And the Biodistribution (Canis familiaris [2])?
A: 0.165%

Q: And the Biodistribution (Canis familiaris [3])?
A: 0.1%

Q: And the Biodistribution (Canis familiaris [4])?
A: 0.171%

Q: What about the Biodistribution (Canis familiaris [5]) of the same compound?
A: 9.41% and 0.034%

Q: What about the Biodistribution (Rattus norvegicus [6]) of the same compound?
A: 1.14%

Q: And the Biodistribution (Rattus norvegicus [7])?
A: 1.19%

Q: What about the Biodistribution (Rattus norvegicus [8]) of the same compound?
A: 0.01 % ID·kg/g

Q: What about the Biodistribution (Rattus norvegicus [9]) of the same compound?
A: 0.01 % ID·kg/g

Q: And the Biodistribution (Rattus norvegicus [10])?
A: 0.03 % ID·kg/g

Q: What about the Biodistribution (Canis familiaris [11]) of the same compound?
A: 0.85%

Q: What about the Biodistribution (Canis familiaris [12]) of the same compound?
A: 0.88%

Q: And the Biodistribution (Canis familiaris [13])?
A: 1.287% and 0.143%

Q: And the Biodistribution (Canis familiaris [14])?
A: 0.032% and 0.342%

Q: And the Biodistribution (Rattus norvegicus [15])?
A: 5.46%

Q: And the Biodistribution (Canis familiaris [16])?
A: 1.072% and 0.148%

Q: What about the Biodistribution (Rattus norvegicus [17]) of the same compound?
A: 4.05%

Q: And the Biodistribution (Rattus norvegicus [18])?
A: 0.41%

Q: What about the Biodistribution (Rattus norvegicus [19]) of the same compound?
A: 0.05%

Q: And the Biodistribution (Rattus norvegicus [20])?
A: 0.28%

Q: What about the Biodistribution (Rattus norvegicus [21]) of the same compound?
A: 0.02%

Q: And the Biodistribution (Rattus norvegicus [22])?
A: 0.61%

Q: And the Biodistribution (Rattus norvegicus [23])?
A: 0.42%

Q: And the Biodistribution (Rattus norvegicus [24])?
A: 0.39%

Q: And the Biodistribution (Rattus norvegicus [25])?
A: 1.42%

Q: And the Biodistribution (Rattus norvegicus [26])?
A: 0.15%

Q: And the Biodistribution (Rattus norvegicus [27])?
A: 0.58%

Q: What about the Biodistribution (Canis familiaris [28]) of the same compound?
A: 1.571%

Q: What about the Biodistribution (Rattus norvegicus [29]) of the same compound?
A: 1.71%

Q: What about the Biodistribution (Rattus norvegicus [30]) of the same compound?
A: 0.04 %ID·kg/g

Q: What about the Biodistribution (Rattus norvegicus [31]) of the same compound?
A: 0.24%
